Assay results: ChEMBL document CHEMBL1153268 (Bioorg Med Chem Lett, 2009)
pEC50: −log10 of the molar value. The source made the active and inactive calls. The calls are words filed in the database; no cut-off is given here.

Tests used:
[1] = biological target: T1, Neurotensin receptor type 1 (Homo sapiens, UniProt P30989); assay: Agonist activity at NTR1 expressed in CHOK1 cells assessed as stimulation of calcium mobilization at 10 uM relative to neurotensin; type: functional, cell-based; details: CHO-K1
T1 sequence (P30989 whole entry): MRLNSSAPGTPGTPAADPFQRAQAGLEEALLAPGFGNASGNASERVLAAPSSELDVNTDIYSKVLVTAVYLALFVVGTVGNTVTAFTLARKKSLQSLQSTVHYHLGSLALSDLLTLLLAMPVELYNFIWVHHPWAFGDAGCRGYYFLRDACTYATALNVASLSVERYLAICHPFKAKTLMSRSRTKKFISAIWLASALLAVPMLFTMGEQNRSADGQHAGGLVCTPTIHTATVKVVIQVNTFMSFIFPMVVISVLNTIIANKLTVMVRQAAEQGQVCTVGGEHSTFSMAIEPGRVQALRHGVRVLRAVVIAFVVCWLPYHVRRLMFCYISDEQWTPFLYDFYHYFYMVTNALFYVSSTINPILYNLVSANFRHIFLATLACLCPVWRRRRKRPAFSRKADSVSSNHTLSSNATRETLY
Method in brief: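 CHO-K1 cells stably expressing NTR1, plated 20,000/well 24 h before assay, washed and loaded with calcium-4 dye in HBSS/20 mM HEPES/2 mM probenecid, 1 h, 37 °C, 5% CO2. Compound added at 10 μM final (1% DMSO), triplicate.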

[2] = biological target: T1, Neurotensin receptor type 1; assay: Agonist activity at NTR1 expressed in CHOK1 cells by calcium mobilization assay; type: functional, cell-based, CHO-K1

Structure (SMILES)	Activity [1]	pEC50 [2]
COc1cccc(OC)c1-c1cc(C(=O)N[C@@H](CC(C)C)C(=O)O)nn1-c1cccc2ccccc12	inactive	
COc1cccc(OC)c1-c1cc(C(=O)N[C@H](CC(C)C)C(=O)O)nn1-c1ccnc2cc(Cl)ccc12	57%	6.01
CC(C)CC(NC(=O)OCC1c2ccccc2-c2ccccc21)C(=O)O (stereo not given)		6.67
COc1cccc(OC)c1-c1cc(C(=O)NCC(=O)O)nn1-c1ccnc2cc(Cl)ccc12	inactive	
COc1cccc(OC)c1-c1cc(C(=O)N[C@@H](CC(C)C)C(=O)O)nn1-c1ccnc2cc(Cl)ccc12		7.17
CC(C)C[C@H](NC(=O)Cn1ccc2cc(NS(=O)(=O)c3cccc4cccnc34)ccc21)C(=O)O		6.75
COc1cccc(OC)c1-c1cc(C(=O)N[C@@H](Cc2ccccc2)C(=O)O)nn1-c1ccnc2cc(Cl)ccc12	inactive	
COc1cccc(OC)c1-c1cc(C(=O)N[C@H](C(=O)O)C2CCCCC2)nn1-c1ccnc2cc(Cl)ccc12	inactive	
CC[C@H](C)[C@H](NC(=O)c1cc(-c2c(OC)cccc2OC)n(-c2ccnc3cc(Cl)ccc23)n1)C(=O)O	inactive	

Next, values leading:

Activity [1]	pEC50 [2]	Structure (SMILES)
62%	5.69	CC(C)C[C@H](NC(=O)c1cc(-c2ccccc2)n(-c2ccnc3cc(Cl)ccc23)n1)C(=O)O
20%		CCCC[C@H](NC(=O)c1cc(-c2c(OC)cccc2OC)n(-c2ccnc3cc(Cl)ccc23)n1)C(=O)O
18%		CCC[C@H](NC(=O)c1cc(-c2c(OC)cccc2OC)n(-c2ccnc3cc(Cl)ccc23)n1)C(=O)O
11%		CC[C@H](NC(=O)c1cc(-c2c(OC)cccc2OC)n(-c2ccnc3cc(Cl)ccc23)n1)C(=O)O
86%	6.66	COc1ccccc1-c1cc(C(=O)N[C@@H](CC(C)C)C(=O)O)nn1-c1ccnc2cc(Cl)ccc12
5%		COc1cccc(OC)c1-c1cc(C(=O)N[C@H](C(=O)O)C(C)C)nn1-c1ccnc2cc(Cl)ccc12
84%	5.92	CC(C)C[C@H](NC(=O)c1cc(-c2ccccc2OC(F)(F)F)n(-c2ccnc3cc(Cl)ccc23)n1)C(=O)O
